Measured values taken from ChEMBL document CHEMBL4270543, “Synthesis and biological evaluation of (1-aryl-1H-pyrazol-4-yl) (3,4,5-trimethoxyphenyl)methanone derivatives as tubulin inhibitors” (Eur J Med Chem, 2018).
The source made the active and inactive calls. The calls are words filed in the database; no cut-off is given here.

Experiments:
A549 = test: Antiproliferative activity against human A549 cells after 72 hrs by MTT assay; format: functional, cell-based; details: A549, 72 h
Outline: (§1)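 Human tumour cells were exposed to the compound for 72 h, and growth was read by standard MTT assay. IC50 is the concentration giving 50% inhibition, taken as the average of three parallel experiments.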

HT-1080 = test: Antiproliferative activity against human HT1080 cells after 72 hrs by MTT assay; format: functional, cell-based; details: HT-1080, 72 h; outline: as §1
SGC-7901 [1] = test: Antiproliferative activity against human SGC7901 cells after 72 hrs by MTT assay; format: functional, cell-based; details: SGC-7901, 72 h; outline: as §1
L929 = test: Cytotoxicity against mouse L929 cells after 72 hrs by MTT assay; format: cell-based; details: L929, 72 h
Sus scrofa [2] = species: Sus scrofa; test: Inhibition of porcine brain tubulin polymerization at 2.5 uM preincubated for 1 min followed by GTP addition measured at 1 min time interval for 90 mins by fluorescence assay
Outline: (§2)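 Run with a commercial tubulin polymerization kit following the manufacturer's protocol. Tubulin was pre-incubated for 1 min with compound (2.5, 5, 10 or 20 µM) or DMSO vehicle, then GTP was added to start polymerization. Reactions were monitored at 37 °C.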

Tubulin (Homo sapiens) = Tubulin (Homo sapiens) (UniProt P68371+Q9H4B7+P0DPH7+P68366+Q13509+Q71U36+P04350+Q3ZCM7+P07437+P68363+Q9BQE3+Q6PEY2+Q13885+Q9BVA1+Q9BUF5); test: Inhibition of tubulin polymerization in human SGC7901 cells assessed as disruption of microtubule formation at 2 times antiproliferative IC50 after 24 hrs by DAPI staining based immunofluorescence microscopic method; format: cell-based
Outline: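 SGC-7901 cells were treated for 24 h at 2-fold their antiproliferative IC50. Cells were stained with anti-α-tubulin-FITC antibody and then DAPI for DNA, and the microtubule network was examined by confocal microscopy.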

[3] = (§3) Inhibition of porcine brain tubulin polymerization preincubated for 1 min followed by GTP addition measured at 1 min time interval for 90 mins by fluorescence assay; design: species or system Sus scrofa; outline: as §2
Sus scrofa [4] = species: Sus scrofa; test: as §3; outline: as §2
SGC-7901 [5] = test: Cell cycle arrest in human SGC7901 cells assessed as accumulation at G2/M phase at 27 to 108 nM after 24 hrs by propidium iodide staining based flow cytometry (reference value: 15%); format: functional
SGC-7901 [6] = test: Cell cycle arrest in human SGC7901 cells assessed as accumulation at G2/M phase after 24 hrs by propidium iodide staining based flow cytometry; format: functional
Outline: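 SGC-7901 cells were treated for 24 h with a vehicle control run in parallel. Cell-cycle phase distribution was obtained by flow cytometry, with G2/M accumulation as the read-out.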

Sus scrofa [7] = species: Sus scrofa; test: Inhibition of porcine brain tubulin polymerization at 5 uM preincubated for 1 min followed by GTP addition measured at 1 min time interval for 90 mins by fluorescence assay; outline: as §2

IC50 (A549) | IC50 (HT-1080) | IC50 (SGC-7901 [1]) | SMILES | also measured
> 30 µM | > 30 µM | > 30 µM | COc1cc(C(=O)c2cnn(-c3ccccc3C)c2N)cc(OC)c1OC | 
> 30 µM | > 30 µM | > 30 µM | COc1cc(C(=O)c2cnn(-c3ccc(Cl)cc3)c2)cc(OC)c1OC | 
16.3 µM | 3.1 µM | 7.8 µM | CCc1ccc(-n2cc(C(=O)c3cc(OC)c(OC)c(OC)c3)cn2)cc1 | 
> 30 µM | > 30 µM | > 30 µM | COc1cc(C(=O)c2cnn(-c3ccc(F)cc3)c2N)cc(OC)c1OC | 
18.7 µM | > 30 µM | 17.9 µM | COc1ccc(-n2cc(C(=O)c3cc(OC)c(OC)c(OC)c3)cn2)cc1 | 
> 30 µM | > 30 µM | > 30 µM | CCc1ccc(-n2ncc(C(=O)c3cc(OC)c(OC)c(OC)c3)c2N)cc1 | 
20.6 µM | > 30 µM | 29.6 µM | COc1cc(C(=O)c2cnn(-c3ccc(C)cc3)c2N)cc(OC)c1OC | 
14 µM | 2.8 µM | 6.5 µM | COc1cc(C(=O)c2cnn(-c3ccc(F)cc3)c2)cc(OC)c1OC | 
> 30 µM | > 30 µM | > 30 µM | COc1cc(C(=O)c2cnn(-c3ccccc3Br)c2N)cc(OC)c1OC | 
> 30 µM | > 30 µM | > 30 µM | COc1cc(C(=O)c2cnn(-c3cc(C)ccc3C)c2N)cc(OC)c1OC | 
2.6 µM | 12.9 µM | 3.7 µM | COc1cc(C(=O)c2cnn(-c3cc(C)ccc3C)c2)cc(OC)c1OC | 
> 30 µM | > 30 µM | > 30 µM | COc1cc(C(=O)c2cnn(-c3cccc(Br)c3)c2)cc(OC)c1OC | 
> 30 µM | > 30 µM | > 30 µM | COc1cc(C(=O)c2cnn(-c3ccc(Cl)cc3)c2N)cc(OC)c1OC | 
20.4 µM | 3.7 µM | 16.7 µM | COc1cc(C(=O)c2cnn(-c3cccc(Cl)c3)c2)cc(OC)c1OC | 
> 30 µM | > 30 µM | > 30 µM | COc1cc(C(=O)c2cnn(-c3cccc(Cl)c3)c2N)cc(OC)c1OC | 
8.6 µM | 19.4 µM | > 30 µM | COc1cc(C(=O)c2cnn(-c3ccccc3)c2)cc(OC)c1OC | 
> 30 µM | > 30 µM | > 30 µM | COc1cc(C(=O)c2cnn(-c3ccccc3C)c2)cc(OC)c1OC | 
> 30 µM | 22.6 µM | > 30 µM | COc1cc(C(=O)c2cnn(-c3ccc(C)cc3C)c2)cc(OC)c1OC | 
> 30 µM | 17 µM | > 30 µM | COc1cc(C(=O)c2cnn(-c3ccc(C(C)C)cc3)c2)cc(OC)c1OC | 

Continued, compound first:

SMILES | IC50 (A549) | IC50 (HT-1080) | IC50 (SGC-7901 [1]) | also measured
COc1cc(C(=O)c2cnn(-c3ccccc3Cl)c2N)cc(OC)c1OC | > 30 µM | > 30 µM | > 30 µM | 
COc1cc(C(=O)c2csc(-c3ccccc3)n2)cc(OC)c1OC | 0.032 µM | 0.027 µM | 0.023 µM | IC50 (L929): 21 µM; inhibition (Sus scrofa [2]): Active; inhibition (Tubulin (Homo sapiens)): Active
COc1cc(C(=O)c2cnn(-c3ccc(C)cc3)c2)cc(OC)c1OC | 0.11 µM | 0.16 µM | 0.054 µM | IC50 (L929): 65.7 µM; IC50 [3]: 9.17 µM; inhibition (Sus scrofa [4]): Dose-dependent effect; inhibition (Tubulin (Homo sapiens)): Active; Activity (SGC-7901 [5]): <=68%; Activity (SGC-7901 [6]): Dose-dependent effect
COc1ccc(-n2ncc(C(=O)c3cc(OC)c(OC)c(OC)c3)c2N)cc1 | > 30 µM | > 30 µM | > 30 µM | 
CC(=O)O[C@H]1C(=O)[C@@]2(C)[C@H]([C@H](OC(=O)c3ccccc3)[C@]3(O)C[C@H](OC(=O)[C@H](O)[C@@H](NC(=O)c4ccccc4)c4ccccc4)C(C)=C1C3(C)C)[C@]1(OC(C)=O)CO[C@@H]1C[C@@H]2O |  |  |  | inhibition (Sus scrofa [7]): inactive
COc1cc(/C(=N\O)c2cnn(-c3ccc(C)cc3)c2)cc(OC)c1OC (mixture of isomers) | 0.14 µM | 0.09 µM | 0.071 µM | IC50 (L929): 96.2 µM
COc1cc(C(=O)c2cnn(-c3cc(C)cc(C)c3)c2N)cc(OC)c1OC | > 30 µM | > 30 µM | > 30 µM | 
COc1cc(C(=O)c2cnn(-c3ccc(C)cc3C)c2N)cc(OC)c1OC | > 30 µM | > 30 µM | > 30 µM | 
COc1cc(C(=O)c2cnn(-c3cccc(Cl)c3C)c2)cc(OC)c1OC | > 30 µM | > 30 µM | > 30 µM | 
COc1cc(C(=O)c2cnn(-c3ccccc3)c2N)cc(OC)c1OC | 11.3 µM | 5 µM | 24.7 µM | 
COc1cc(C(=O)c2cnn(-c3cc(C)cc(C)c3)c2)cc(OC)c1OC | 2.3 µM | 1.6 µM | 1.9 µM | 
COc1cc(C(=O)c2cnn(-c3ccccc3Cl)c2)cc(OC)c1OC | > 30 µM | > 30 µM | > 30 µM | 
COc1cc(C(=O)c2cnn(-c3cccc(Br)c3)c2N)cc(OC)c1OC | > 30 µM | > 30 µM | > 30 µM | 
COc1cc(C(=O)c2cnn(-c3ccc(C(C)C)cc3)c2N)cc(OC)c1OC | > 30 µM | > 30 µM | > 30 µM | 
COc1cc(C(=O)c2cnn(-c3cccc(Cl)c3C)c2N)cc(OC)c1OC | > 30 µM | > 30 µM | > 30 µM | 
COc1cc(C(=O)c2cnn(-c3ccccc3Br)c2)cc(OC)c1OC | > 30 µM | > 30 µM | > 30 µM | 
